Results taken from ChEMBL document CHEMBL4513216, “Probing the Open Global Health Chemical Diversity Library for Multistage-Active Starting Points for Next-Generation Antimalarials” (ACS Infect Dis, 2020).

Assay: Toxicity liver stage against HepG2, at 10uM
Type: cell-based
Parameters: test concentration 10 uM, cell line HepG2-A16-CD81EGFP
Details: human, HepG2-A16-CD81EGFP cells; read-out: INHIBITION
Summary of the method: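 Uninfected HepG2-A16-CD81EGFP cells, 3 × 10^3 per well, 1536-well, plated on prespotted compound at 10 μM final, parasite-free screening media added to match infected plates; puromycin 10 μM positive, DMSO 0.5% negative; run in parallel with 48 h PbLuc assay at 37 °C, 5% CO2; viability by CellTiter-Glo luminescence, normalized to controls.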

Row | SMILES | cytotoxicity at 10 µM [%]
1 | O=C(NC[C@H]1OC[C@@H](NC2CCC(F)(F)CC2)[C@@H]1O)C1CCCC1 | -77.9
2 | Cn1ccnc1CN1C(=O)CO[C@H]2CN(Cc3ccccc3O)C[C@H]21 | 4.22
3 | CC(C)(C)C(=O)N1CC(=O)N(Cc2ccco2)CC(O)C1 (configuration not stated) | 4.79
4 | O=C(CCc1ccc(-n2cnnn2)cc1)Nc1nncs1 | -1.14
5 | O=C(CCCn1cnc2ccccc2c1=O)Nc1nc[nH]n1 | -4.84
6 | Cn1cccc1C(O)CNC(=O)COc1ccccc1F (configuration not stated) | -2.54
7 | CCOc1ccc(NC(=O)NCC(C)(O)c2cccs2)cc1 (configuration not stated) | -0.579
8 | CN1C(=O)CC2(CCN(S(=O)(=O)c3cccs3)CC2)c2ccccc21 | 1.86
9 | C[C@@H]1C[C@@H]2CCN(Cc3nccs3)C[C@H]2O1 | -3.15
10 | Cn1nc(CN2CCCC2)c2c1CN(C(=O)c1ccncc1F)CC2 | -154
11 | COc1cccc(CC(=O)N2Cc3nccn3CC(CN(C)C)C2)c1 (configuration not stated) | -135
12 | O=C(c1cnccn1)N1CCC2(CCCN(Cc3ccoc3)C2)C1 (configuration not stated) | -139
13 | CC(=O)Nc1ncc(S(=O)(=O)Nc2ccccc2)s1 | 6.72
14 | CCC(C)c1noc(C2CCN(C(=O)Cn3nc(C)cc3C)CC2)n1 (configuration not stated) | 6.58
15 | CS(=O)(=O)N1CCC(C(=O)NCCCn2cc(Cl)cn2)CC1 | -8.97
16 | O=C(c1ccc2c(c1)CCC2)N1CCn2ncnc2C1 | -5.26
17 | COc1ccc(S(=O)(=O)N2CCC[C@@H]3CN(C(=O)C4CC4)C[C@@H]32)cc1F | 3.75
18 | O=C(NCC1(O)COCCN(Cc2cccc(O)c2)C1)c1ccccn1 (configuration not stated) | -4.29
19 | Cc1cnn(Cc2cccc(OCC(N)=O)c2)c1 | -2.84
20 | Cc1ncc(CNC(=O)N(C)Cc2ccc([S+](C)[O-])cc2)s1 (configuration not stated) | 9.35
21 | CCCN(CC1COc2ccccc2O1)C(=O)CCN1C(=O)CCC1=O (configuration not stated) | -37

Row | SMILES | cytotoxicity at 10 µM [%]
22 | N#Cc1ccc(CN2CCOCC2)cc1 | -9.32
23 | CN(CC(O)C(F)(F)F)C(=O)Nc1cccc(C(F)F)c1 (configuration not stated) | 5.46
24 | CN(C)c1cccc(C(=O)Nc2ccn(CCc3ccncc3)n2)c1 | 0.209
25 | O=C(C1CC1)N1CCC(c2nc(-c3ccccc3)n[nH]2)CC1 | -4.15
26 | COc1cccc(CCCN2CCC(N(C)S(C)(=O)=O)CC2)c1 | -3.88
27 | Cc1ccc(C(=O)NCCNS(C)(=O)=O)c(=O)[nH]1 | -5.3
28 | CC(=O)c1cccc(NC(=O)CN2CCCCC2C(=O)N2CCCC2)c1 (configuration not stated) | -8.82
29 | CSC(C)(C)CNC(=O)NC1CCN(CC=C(C)C)CC1 | -6.45
30 | O=C(CCN1CCCC1c1cccc2c1OCCO2)N1CCCCC1 (configuration not stated) | 2.43
31 | CCC(=O)NC1CCN(c2cccc(OC(F)(F)F)c2)C1=O (configuration not stated) | -11.5
32 | Cc1nn(C)c(C)c1OCC(=O)NCC(O)c1ccco1 (configuration not stated) | -4.71
33 | CCC(CNC(=O)c1ccccn1)N1CCc2ccccc2C1 (configuration not stated) | 1.02
34 | CCNC(=O)N1CCC(n2ccc(C(F)(F)F)n2)CC1 | 10.5
35 | CCc1cc(NC(=O)C(c2cccc(F)c2)N2CCOCC2)[nH]n1 (configuration not stated) | -10.3
36 | CC(C(=O)NCc1cn2cc(Br)ccc2n1)S(C)(=O)=O (configuration not stated) | -16.4
37 | CC(NC(=O)c1csnn1)c1ccc(OCC2CC2)c(F)c1 (configuration not stated) | -1
38 | O=C(NCCCOCC1CCCO1)c1cccnc1N1CCOCC1 (configuration not stated) | 3.68
39 | CC(C)(C)CC(=O)NCCCn1cncn1 | -4.34
40 | O=C(CCCC1CCCC1)NS(=O)(=O)CC1CC1 | -5.62
41 | O=c1c2cccnc2cnn1CC(O)c1cccc(C(F)(F)F)c1 (configuration not stated) | -3.67
42 | Cc1nn(CC(=O)Nc2cccc(F)c2)c(N)c1C#N | 17.9

Row | SMILES | cytotoxicity at 10 µM [%]
43 | Cc1nc(CNC(=O)Nc2ccc3c(ccn3CCN(C)C)c2)no1 | -21.8
44 | O=C(CN1CCCc2c(F)cc(Br)cc21)N1CCCC1 | -1.26
45 | CN(Cc1ccc([S+](C)[O-])cc1)c1ccccn1 (configuration not stated) | -7
46 | CC(C)c1ncc(Cl)c(C(=O)N2CCN(C3CC3)CC2)n1 | 3.78
47 | CCc1nc(C(=O)N2CCN(C)c3ccccc32)c[nH]1 | 1.16
48 | Cc1cc2ccccc2n1CC(=O)Nc1ccnn1CC1CCOC1 (configuration not stated) | 7.77
49 | O=C1C(N2CCN(c3ccc(O)cc3)CC2)CCN1C1CCOCC1 (configuration not stated) | 12.6
50 | O=C(c1ccsc1)N1CCN(CC(O)c2cccc(F)c2)CC1 (configuration not stated) | -46.7
51 | COCCNC(=O)C[C@@H]1COC[C@H]2CN(Cc3cccnc3)C[C@@H]12 | 2.13
52 | Cn1ncc2c1C(COCC1CC1)CN(CC1CC1)C2 (configuration not stated) | -78.5
53 | CN(C)CCN1CC[C@@H]2[C@@H]1CCN2C(=O)c1cccc(Cl)c1 | -84
54 | Cn1ccnc1CN1CC[C@@H]2[C@@H](CCC(=O)N2CCc2c[nH]cn2)C1 | -5.68
55 | NCC1CN(C(=O)c2cccc(-n3cccn3)c2)CCO1 (configuration not stated) | -1.56
56 | CC(=O)c1cn(CC(=O)N2CCC(O)(CO)CC2)c2ccccc12 | 1.13
57 | Cc1nc2c(C)cccc2cc1C(=O)N1CCC2(CC1)NCCNC2=O | -0.0638
58 | CC(C)c1cc(N2CCC3(CC2)CN(C)CCN3C)ncn1 | -16.2
59 | CCC(C)Oc1ccc(CNCCNC(C)=O)cc1OC (configuration not stated) | -8.09
60 | CCn1c(C)nnc1SCCNC(=O)c1cccc2ccnn12 | -54.6
61 | CCCc1nc(N2CCCC(CCOC)C2)c2cnn(C)c2n1 (configuration not stated) | 12.1
62 | COc1cccc2c1OCC(C(=O)NCCc1nc3c(s1)CCC3)C2 (configuration not stated) | -39.6
63 | Cc1ccccc1CN(CCN(C)C)Cc1ccc(S(C)(=O)=O)cc1 | 6.3

Row | SMILES | cytotoxicity at 10 µM [%]
64 | Cc1nc(CNc2nc3c(s2)c(C)nn3C)cs1 | -109
65 | CCN(Cc1ccncc1)c1nc(C)nc2oc(C)nc12 | -50.6
66 | N[C@H]1CN(C(=O)c2cnc3cc(Cl)ccc3c2O)C[C@@H]1C1CC1 | -44.1
67 | CCCn1ccnc1CN1CCC(O)(CN2CCCCC2)C1 (configuration not stated) | -6.12
68 | CCOc1ccc(C(=O)CCC(=O)N(C)Cc2cnccn2)cc1C | 1.39
69 | Cc1ncsc1CCCn1ccnc1-c1cc2n(n1)CCCNC2 | 3.28
70 | Cc1cc(C)n(C2CN(c3ncnc4c3CCNCC4)C2)n1 | 7.99
71 | O=C1N(CCCc2ccccc2)CCCC1(O)CNCc1ccccc1 (configuration not stated) | 10.4
72 | Cc1cc(C2CCCN(C(=O)c3cnn(C)c3)C2)ccn1 (configuration not stated) | -2.83
73 | Cc1cc(C2CCCN(C(=O)c3cnccn3)C2)ccn1 (configuration not stated) | 0.204
74 | CCCc1cc(C(=O)N2CCOC(c3nc(-c4cccs4)no3)C2)no1 (configuration not stated) | 8.37
75 | COCC(c1cccc(C(F)(F)F)c1)N(C)C(=O)c1ccoc1 (configuration not stated) | -3.84
76 | COc1ccc(Br)c(C(=O)NCCNc2ccc(C(F)(F)F)cn2)c1 | 12.7
77 | Cc1nc(CN2CCO[C@H]3[C@@H](OCc4ccccn4)CC[C@@H]32)cs1 | 0.179
78 | Cc1noc(C)c1CN1CCc2ncc(CN3CCCC3)n2CC1 | 0.78
79 | CCc1nnc(CN2CCC(C3CCCCCN3C(C)=O)CC2)o1 (configuration not stated) | -43
80 | Cc1nc(CN2C[C@@H]3CN(C(=O)c4ccco4)C[C@@H]3C2=O)cs1 | -77.7
81 | COCC(=O)N1CCc2ccccc2C12CCNCC2 | -0.602
82 | Cc1nc(COCC2CN(C(N)=O)Cc3nccn3C2)cs1 (configuration not stated) | 5.3
